ERAP1 HTS inh = ERAP1 (human) enzyme inhibition | inhibition, % at 10.7 µM | recombinant ERAP1, Leu-AMC fluorescence, 60 min | Q9NZ08 | actives 0.15% (n = 340,000) | AID 652197;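 active = mean replicate inhibition of at least 30%, or all replicates individually reaching that 30% level; inactive = mean below 30% and not every replicate reaching it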;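 also: 0% = neutral control wells and 100% = L-leucinethiol positive control wells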
FGF22 binding = FGF22 (human) thermal shift binding; Q9HCT0; recombinant FGF22 thermal shift, SYPRO orange fluorescence; percent of sucrose octasulfate shift, DMSO zero; activity (Tm shift, normalised), % at 9.99 µM; actives 1.5% (n = 340,000); AID 651658;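 active = mean Tm shift, scaled 0 neutral to 100 positive control, at about 1.3% or above, every replicate too, limit read from the data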
Target sequence (Q9HCT0 whole entry, looked up): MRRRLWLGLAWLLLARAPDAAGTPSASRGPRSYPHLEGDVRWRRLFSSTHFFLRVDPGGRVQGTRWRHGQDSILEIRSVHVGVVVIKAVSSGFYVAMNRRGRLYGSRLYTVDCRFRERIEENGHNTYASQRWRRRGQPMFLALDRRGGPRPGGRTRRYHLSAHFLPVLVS
DENV2 CPE rescue = DENV2-induced cell death inhibition | DENV2-infected cells, cytopathic effect rescue, plate reader | CPE inhibition, % at 9.99 µM | actives 1.7% (n = 350,000); in the data active = CPE inhibition above about 20%, passing the limit was not always enough; tested in BHK-21 cells;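 also: 0% = median of neutral control wells and 100% = median of positive control wells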
E-sel inducer = E-selectin induction on HUVECs. HUVEC E-selectin immunofluorescence imaging; normalized: neutral wells 0, TNF-alpha wells 100. activation, % at 7.58 µM. actives 0.37% (n = 260,000). AID 686992;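 active = mean E-selectin-positive cell signal at least 10% of the positive control, reached in at least 60% of replicates, without over 20% cell loss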
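System: HUVEC / Compound: single concentration / Signal: immunofluorescence imaging / Read-out: percent E-selectin-positive cells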
F508del corr = CFTR F508del correction in bronchial cells; CFBE cells, YFP halide quenching; stimulated with forskolin plus potentiator P3; % fluorescence drop versus neutral controls; activity (quench increase), % at 7.58 µM; actives 0.36% (n = 350,000);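 active = mean added fluorescence quench of at least 8% versus neutral control, with both replicates also reaching 8%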;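 also: cells transiently co-express mutant CFTR-F508del with the halide-sensitive YFP; corrector assay measuring rescue of mutant channel to the surface after 24 h compound exposure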
Numbers without * were called inactive; ? = inconclusive; . = not tested or not shown. Hits are enriched below; roughly 3.7% of the tested compounds scored in any of these assays.

SMILES	ERAP1 HTS inh	FGF22 binding	DENV2 CPE rescue	E-sel inducer	F508del corr
COc1ccc(-c2ccc3oc(-c4ccc(OC)cc4)c(C#CCO)c3c2)cc1	3.5	-0.1	11.2	0.6	9.3*
CCCNC(=O)N1CC2(CN(CC3CCCCC3)C2)c2c(n(C)c3cc(OC)ccc23)[C@H]1CO	-6.0	0.0	-10.8	0.4	9.3*
COc1ccc2c3c([nH]c2c1)[C@@H](CO)N(C(=O)NC(C)C)CC31CN(C(=O)NC(C)C)C1	3.5	-0.1	46.9*	0.5	1.3
Cc1c(C)c2ccc(OC(C)C(=O)NC3CC(C)(C)NC(C)(C)C3)cc2oc1=O (stereo not drawn)	-4.2	0.2	-4.0	.	-4.3
O=C(Nc1nccs1)[C@H]1[C@H](CO)[C@H]2Cn3c(ccc(-c4ccccc4)c3=O)[C@H]2N1CC1CCCC1	1.7	-0.4	16.1	0.1	-4.0
C[C@H]1CN([C@@H](C)CO)C(=O)c2cc(NC(=O)CCC(F)(F)F)ccc2O[C@@H]1CN(C)Cc1ccccc1	-2.0	-0.1	0.9	-0.1	-1.2
CC(C)NC(=O)Nc1ccc2c(c1)C(=O)N([C@H](C)CO)C[C@H](C)[C@H](CN(C)CC1CC1)OCCCC[C@H](C)O2	.	.	.	-0.4	-1.2
CO[C@@]1(NC(=O)CSCC#N)C(=O)N2C(C(=O)O)=C(CSc3nnnn3C)CS[C@@H]21	-2.5	1.5*	4.8	1.0	-3.4
Cc1noc(C)c1NC(=O)Nc1cccc2c1O[C@H](CN(C)S(=O)(=O)c1ccc(F)cc1)[C@@H](C)CN([C@@H](C)CO)C2=O	-0.6	0.9	32.5*	16.7	-0.6
COc1cccc(S(=O)(=O)N(C)C[C@@H]2Oc3ncc(-c4cccc(C(F)(F)F)c4)cc3C(=O)N([C@H](C)CO)C[C@@H]2C)c1	1.5	-0.9	-3.4	0.2	0.2
Cc1ccc2c(CC(=O)OC(C)C(=O)Nc3ncc(Cl)cc3Cl)coc2c1 (stereo not drawn)	-0.1	-0.3	78.7*	.	-0.8
COc1ccc(-c2ccc3c(c2)O[C@H](CN(C)Cc2ccccc2C(=O)O)[C@H](C)CN([C@H](C)CO)S3(=O)=O)cc1	1.1	0.4	-2.8	1.0	0.0
C[C@@H]1CN([C@@H](C)CO)S(=O)(=O)c2ccc(-c3ccncc3)cc2O[C@@H]1CN(C)C	4.6	0.2	9.5	1.3	2.4
CC(C)(C)OC(=O)N1CCC(NC(=O)c2[nH]cnc2C(=O)Nc2ccccc2F)CC1	0.3	43.0*	?	-0.2	-2.1
C[C@@H]1CN([C@@H](C)CO)S(=O)(=O)c2ccc(/C=C/c3ccccc3)cc2O[C@H]1CN(C)C(=O)c1ccncc1	0.7	-0.4	40.8*	-0.3	-1.5
C[C@@H]1CN([C@@H](C)CO)C(=O)Cc2cc(NC(=O)Cc3ccccc3)ccc2O[C@@H]1CN(C)C	-1.7	0.1	3.9	.	0.9
CCOc1cc(/C=N/NC(=O)N/N=C/c2ccc(O)c(OCC)c2)ccc1O	3.3	-0.5	1.7	0.6	10.8*
CC(C)NC(=O)N(C)C[C@@H]1Oc2ccc(NS(=O)(=O)c3ccc(F)cc3)cc2CC(=O)N([C@@H](C)CO)C[C@@H]1C	1.2	0.0	15.8	0.3	2.4
CCCc1cc(CNC(=O)C2CCC(=O)N(CCc3cccc(F)c3)C2)on1 (stereo not drawn)	1.0	0.0	54.6*	.	3.1
O=C(NCC[C@@H]1CC[C@@H](NS(=O)(=O)Cc2ccccc2)[C@@H](CO)O1)C1CCOCC1	1.0	0.0	12.0	0.4	1.4
O=C(NCCc1ccccc1)[C@@H]1[C@@H](CO)[C@@H]2Cn3c(cccc3=O)[C@H]1N2C(=O)C1CCCC1	3.8	0.1	0.4	-0.2	-2.9
COc1ccc(CN(C)C[C@@H]2OCCCC[C@H](C)Oc3ccc(NC(=O)Cc4ccccc4)cc3C(=O)N([C@H](C)CO)C[C@@H]2C)cc1	.	-0.3	27.5*	0.0	0.1
CC(CN1C(C)CCCC1C)OC(=O)c1ccc(Cl)cc1 (stereo not drawn)	1.6	44.1*	-5.3	.	-3.6
CCCc1nc(SC2CCCC2)c2c(=O)n(C)c(=O)n(C)c2n1	1.0	-0.1	9.6	-0.5	8.1*
CC(C)CC#Cc1ccc2c(c1)O[C@H](CN(C)C(=O)CC1CC1)[C@H](C)CN([C@H](C)CO)S2(=O)=O	0.1	-0.4	5.3	0.5	-3.6
